Assays:
[1] = molecular target: T1, Carbonyl reductase [NADPH] 1 (Homo sapiens) (UniProt P16152); experiment: Binding affinity to human recombinant carbonyl reductase 1 expressed in Escherichia coli assessed as thermal shift by differential scanning fluorimetry in absence of cofactor
T1 sequence (whole entry): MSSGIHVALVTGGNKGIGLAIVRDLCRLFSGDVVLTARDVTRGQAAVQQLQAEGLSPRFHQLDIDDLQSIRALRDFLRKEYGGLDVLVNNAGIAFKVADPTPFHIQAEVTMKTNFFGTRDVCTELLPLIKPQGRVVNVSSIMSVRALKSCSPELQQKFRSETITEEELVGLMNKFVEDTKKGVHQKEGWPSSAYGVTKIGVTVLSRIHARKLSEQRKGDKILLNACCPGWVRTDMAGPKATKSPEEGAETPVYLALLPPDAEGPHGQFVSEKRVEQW
Summary of the method: (§1)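 Thermal-shift (DSF) binding assay with purified recombinant catalytic domains or proteins carrying an N- or C-terminal His6 tag or GST fusion. Purity was >95% by SDS/PAGE and identity was confirmed by MS. Protein was at 2 µM final in 10 mM HEPES pH 7.5 and 150 mM NaCl. Tm shift is reported, with 2 °C as the threshold for binding.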

[2] = molecular target: T1, Carbonyl reductase [NADPH] 1 (Homo sapiens); experiment: Binding affinity to human recombinant carbonyl reductase 1 expressed in Escherichia coli assessed as thermal shift by differential scanning fluorimetry in presence of NADP+; summary of the method: as §1
[3] = molecular target: T1, Carbonyl reductase [NADPH] 1 (Homo sapiens); experiment: Binding affinity to human recombinant carbonyl reductase 1 expressed in Escherichia coli assessed as thermal shift by differential scanning fluorimetry in presence of NADPH; summary of the method: as §1
[4] = molecular target: T2, Carbonyl reductase [NADPH] 3 (Homo sapiens) (UniProt O75828); experiment: Binding affinity to human recombinant carbonyl reductase 3 expressed in Escherichia coli assessed as thermal shift by differential scanning fluorimetry in absence of cofactor; summary of the method: as §1
T2 sequence (whole entry): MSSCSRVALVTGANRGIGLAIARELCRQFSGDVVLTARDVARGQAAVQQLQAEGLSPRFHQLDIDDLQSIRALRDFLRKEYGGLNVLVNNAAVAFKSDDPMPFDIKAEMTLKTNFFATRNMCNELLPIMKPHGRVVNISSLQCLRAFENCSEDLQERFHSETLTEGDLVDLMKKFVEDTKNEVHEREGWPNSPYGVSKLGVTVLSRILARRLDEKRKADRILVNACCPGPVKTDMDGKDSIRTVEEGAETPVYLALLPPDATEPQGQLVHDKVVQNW

[5] = molecular target: T2, Carbonyl reductase [NADPH] 3 (Homo sapiens); experiment: Binding affinity to human recombinant carbonyl reductase 3 expressed in Escherichia coli assessed as thermal shift by differential scanning fluorimetry in presence of NADP+; summary of the method: as §1
[6] = molecular target: T2, Carbonyl reductase [NADPH] 3 (Homo sapiens); experiment: Binding affinity to human recombinant carbonyl reductase 3 expressed in Escherichia coli assessed as thermal shift by differential scanning fluorimetry in presence of NADPH; summary of the method: as §1
[7] = molecular target: T3, Carbonyl reductase [NADPH] 1 (Homo sapiens, UniProt P16152); experiment: Binding affinity to human recombinant carbonyl reductase 1 expressed in Escherichia coli assessed as NADPH oxidation using isatin as substrate
T3 sequence (P16152 whole entry): T1 sequence (whole entry)
Summary of the method: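 Purified recombinant CBR1 (200 nM) and NADPH were added to compound in 50 mM sodium phosphate, pH 6.8, 1 mM MgCl2. NADPH oxidation was followed as the fluorescence decrease at 460 nm (excitation 355 nm). Rates came from linear regression after normalising to the fluorescence rise at injection. Compounds were titrated at two isatin levels, with no-protein background subtracted. Sigmoidal fit gave IC50, then Ki from the isatin concentration.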

[8] = molecular target: T1, Carbonyl reductase [NADPH] 1 (Homo sapiens); experiment: Binding affinity to human recombinant carbonyl reductase 1 expressed in Escherichia coli assessed as NADPH oxidation at 200 uM relative to isatin
Summary of the method: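 Substrate test used 200 nM purified CBR1 and 200 µM NADPH, injected onto compound at 200 µM in 50 mM sodium phosphate pH 6.8 with 1 mM MgCl2. NADPH oxidation was read as the fluorescence decrease at 460 nm (excitation 355 nm). Rate came from linear regression after normalizing to the fluorescence rise on injection. Run in triplicate and expressed as % of the isatin rate.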

SMILES | Tm [1] | Tm [2] | Tm [3] | Tm [4] | Tm [5] | Tm [6] | IC50 [7] | Ki [7] | Activity [8]
Oc1cc(Cl)ccc1Oc1ccc(Cl)cc1Cl [TRICLOSAN] | < 2 °C | 3.4 °C | < 2 °C | < 2 °C | < 2 °C | < 2 °C | 0.4 µM | 0.06 µM | 
COc1cc(O)c2c(c1)oc(=O)c1c3cc(O)c(O)cc3oc21 [WEDELOLACTONE] | 2 °C | 5.1 °C | < 2 °C | < 2 °C | < 2 °C | < 2 °C | 3.78 µM | 0.6 µM | 5.8%
O=c1cc(-c2ccccc2)oc2cc(O)cc(O)c12 [CHRYSIN] | < 2 °C | 4.6 °C | < 2 °C | < 2 °C | < 2 °C | < 2 °C | 0.67 µM | 0.11 µM | 16.3%
O=c1c(O)c(-c2ccc(O)c(O)c2)oc2cc(O)cc(O)c12 | < 2 °C | < 2 °C | < 2 °C | < 2 °C | < 2 °C | < 2 °C |  |  | 
O=C1C[C@@H](c2ccc(O)cc2)Oc2cc(O)cc(O)c21 [NARINGENIN] | < 2 °C | 2.3 °C | < 2 °C | < 2 °C | < 2 °C | < 2 °C | 21.5 µM | 3.43 µM | 4.7%
COc1ccc(-c2coc3cc(O)cc(O)c3c2=O)cc1 [BIOCHANIN] | < 2 °C | 2.7 °C | < 2 °C | < 2 °C | < 2 °C | < 2 °C | 12.7 µM | 2.03 µM | 9.3%
O=c1c(-c2ccc(O)cc2)coc2cc(O)cc(O)c12 | < 2 °C | < 2 °C | < 2 °C | < 2 °C | < 2 °C | < 2 °C |  |  | 

Reference: ChEMBL document CHEMBL1140872, “Discovery of a potent and selective inhibitor for human carbonyl reductase 1 from propionate scanning applied to the macrolide zearalenone” (Bioorg Med Chem, 2009)
